Screening data from PubChem BioAssay.
ROMK mod – ROMK potassium channel modulators, primary screen, cell-based, thallium flux, MLSMR library. 130,000 compounds, 2% hits. B-score at 10 µM. Tet-inducible ROMK, thallium flux fluorescence; actives lie on both sides. ATP-sensitive inward rectifier potassium channel 1 (Homo sapiens), P48048;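 active = signal ratio slope over the read window, or its plate-corrected B-score, at least 3 SD from the plate mean, either direction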;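 also: B-score of the F/F0 ratio slope over 7 to 12 s after thallium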
Target sequence (P48048 whole entry, looked up): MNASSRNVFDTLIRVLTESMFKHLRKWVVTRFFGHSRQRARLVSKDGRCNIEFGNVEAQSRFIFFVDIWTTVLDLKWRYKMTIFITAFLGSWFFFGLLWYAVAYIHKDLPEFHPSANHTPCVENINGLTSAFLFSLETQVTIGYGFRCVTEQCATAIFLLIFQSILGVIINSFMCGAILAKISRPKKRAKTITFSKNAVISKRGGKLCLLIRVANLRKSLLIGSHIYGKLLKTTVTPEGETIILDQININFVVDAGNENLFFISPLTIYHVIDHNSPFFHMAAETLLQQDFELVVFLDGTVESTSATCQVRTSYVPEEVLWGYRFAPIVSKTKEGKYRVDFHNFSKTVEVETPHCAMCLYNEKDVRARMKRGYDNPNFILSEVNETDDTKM
Calb biofilm kill – clotrimazole potentiators killing C. albicans biofilm, primary screen, 4-compound mixtures. C. albicans biofilm persisters + clotrimazole, fluorescence viability; primary screen in compound mixtures of four per well. inhibition, % at 7.6 µM. 120,000 compounds, 0.02% hits;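 active = inhibition above 30.3% in the primary screen of four-compound pools, then above 30% when the compound was retested; inconclusive = passed the primary limit but could not be retested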;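 also: compounds exposed to preformed 24 h biofilms for 48 h; 0% = untreated biofilm control and 100% = clotrimazole plus chlorhexidine kill blank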
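Probe or stimulus – Clotrimazole 50 µg/mL co-treatment · System – C. albicans biofilms · Schedule – 24 h biofilm formation, then 48 h compound exposure, 37 °C · Evaluation – percent inhibition of biofilm viability · Technique – 2-h Alamar Blue fluorescence, 535/590 nm excitation/emission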
Pf gametocyte – late stage P. falciparum gametocyte viability inhibitors, primary screen, ATP luminescence, HTS | AID 743093, 2013 | 150,000 compounds, 0.065% hits | P. falciparum stage V gametocytes, 24 h | inhibition, % at 10.9 µM;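 active = inhibition above the mean plus 3 SD of compounds within the control limits, set per campaign, cut at about 38% in these data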;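 also: 0% = DMSO wells and 100% = medium only without gametocytes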
ROMK hit retest – ROMK channel modulator hit retest, confirmation, cell-based, thallium flux, duplicate, resupplied hits | shares compounds with ROMK mod | fluorescence ratio; stronger effect = lower value | normalized thallium flux (F/F0 slope) at 10 µM | 3,000 compounds, 54% hits;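 active = Flux at 10 µM at least 3 SD below or above vehicle control mean in one or both replicates; inconclusive = no clear call, values can overlap the other calls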
Active calls of the source: *; ? = inconclusive; · = no result shown. The entries come from a sample that favours hits as a whole.

SMILES | ROMK mod | Calb biofilm kill | Pf gametocyte | ROMK hit retest
Cc1oc(-c2ccccc2F)nc1CN1CCC(C(=O)NCCC2=CCCCC2)CC1 | -5.4* | · | 8 | 0.056*
Cc1ccc2c(c1)C1CN(C)CCC1N2C(=S)NC(=O)c1ccc(Cl)cc1Cl (centres undefined) | · | 11 | 0 | ·
N=C1CCCN1CC(=O)c1ccc(Br)cc1 | · | 2 | 0 | ·
Cc1ccc(S(=O)(=O)N(OCc2ccccc2)C(C)C(=O)O)cc1 (centres undefined) | · | · | -7 | ·
CCOC(=O)C1=C(N)OC2=C(C(=O)CCC2)C1c1ccco1 (centres undefined) | 0.21 | · | · | ·
COC(=O)c1c(NC(=O)CSc2nc3ccccc3c(=O)n2Cc2ccco2)sc(C)c1C | · | 15 | -12 | ·
CC1=CC2=NC(=O)/C(=C\c3cccn3CCOc3cccc(C)c3)C(=N)N2O1 | -0.33 | 16 | -32 | ·
O=C(NCCc1c[nH]c2ccccc12)/C(=C/c1ccco1)NC(=O)c1ccco1 | 2.3* | 8 | -36 | 0.088
O=[N+]([O-])c1ccc(NCCNCCOc2nonc2-c2ccccc2)c([N+](=O)[O-])c1 | 0.082 | 9 | · | ·
CC(=O)c1nnn(-c2ccc([N+](=O)[O-])cc2)c1C | 0.64 | 4 | -11 | ·
Cc1ccc2nc(=O)c(NNc3ccccc3)cnc2c1 | 6.6* | 12 | · | 0.11*
O=C(O)CCCCCCNS(=O)(=O)c1ccccc1 | -0.25 | · | -1 | ·
COc1cc(/C=C(\C#N)C(=O)NCCc2ccccc2)cc(OC)c1O | -2.7 | 17 | -26 | ·
O=C1/C(=C\Nc2ccc(OC(F)(F)F)cc2)CCN1c1ncccn1 | 2.9* | · | 8 | 0.083
CC(C)Nc1oc(-c2cccc3ccccc23)nc1C#N | -0.37 | · | · | ·
CCCc1ccc2c(N)c(C#N)sc2n1 | 1 | · | 11 | ·
COc1ccccc1/C=C/C1=NC(=C\C=C/c2ccccc2)/C(=O)O1 | -0.13 | 19 | -35 | ·
[O-]/[N+](=C/c1ccccc1)c1ccccc1 | · | · | 10 | ·
CC(C)(C)c1ccc(/C=N/OCC(=O)NCc2ccc(F)cc2)cc1 | 0.29 | 8 | -3 | ·
Cc1ccc(SC(C)C(=O)NCc2ccncc2)cc1 (centres undefined) | 2.5* | 6 | · | 0.084
CS/C(=N\S(=O)(=O)c1ccccc1)c1ccccc1 | 0.14 | 15 | · | ·
CCCSc1nc2sc3c(c2c(=O)[nH]1)CCN(Cc1ccccc1)C3 | -5.4* | · | · | 0.03*
Cc1nc2nc(-c3cccs3)cn2nc1C | -8.5* | · | · | 0.042*
CC(=C/C(=O)O)/C(=C/c1ccccc1)C(=O)O | · | 11 | -8 | ·
O=C(C[C@@H]1C/C=C/CC[C@H](Cc2ccc(F)cc2)C(=O)OC[C@@H](Cc2ccccc2)NC1=O)N[C@H](CO)Cc1ccccc1 | · | · | 7 | ·
SMILES | ROMK mod | Calb biofilm kill | Pf gametocyte | ROMK hit retest
CC(=O)[C@H]1CC[C@H]2[C@@H]3CCC4=CC(=O)CC[C@]4(C)[C@H]3CC[C@]12C | · | 12 | · | 0.065*
CCOC(=O)C1=C(C)N=C2SC(C(=O)OC)=CC(=O)N2C1c1ccc(OC)cc1 (centres undefined) | -4.5* | 15 | -8 | 0.054*
Cc1cc(-n2cc(Br)c(=O)[nH]c2=O)nc(-c2ccccc2)n1 | · | 18 | 27 | ·
CC(C)Sc1nc2c([nH]1)c(=N)ncn2Cc1ccccc1 | -4.4* | 3 | -24 | 0.057*
O=C(Nc1ccc(F)cc1)Nc1nnc(-c2ccncc2)s1 | -2.1* | · | · | 0.08
O=C(O)c1cc(C(=O)O)cc(-c2ccc(/C=c3/sc4nc5ccccc5n4c3=O)o2)c1 | -1.2 | 2 | · | ·
CC(C)=CC(=O)N1CCCC(N2CCN(c3ccccc3C)CC2)C1 (centres undefined) | · | · | -11 | ·
O=C(CSc1ccc(Cl)cc1)NC1CCCC1 | · | · | 10 | ·
O=[N+]([O-])c1cc(S(=O)(=O)Nc2cccc(Cl)c2)ccc1N/N=C/c1ccc(N2CCOCC2)cc1 | · | 16 | 11 | ·
Cc1ccc(S(=O)(=O)CCSc2n[nH]c(=O)n2-c2ccc3c(c2)OCCO3)cc1 | -0.27 | 19 | 8 | ·
Cc1ccc(NC(=S)NCC2CCN(C(C)c3ccccc3)C2)cc1C (centres undefined) | -4.2* | 24 | -51 | 0.059*
CC1CCCCC1NC(=O)CN1CCN(Cc2ccccc2Cl)C1=O (centres undefined) | -2 | 7 | · | ·
CCOc1cc(CNC2CCCC2)cc(Cl)c1OCc1ccc(F)cc1 | -3.8* | · | · | 0.061*
Cc1ccc(S(=O)(=O)NCC(=O)NCC(=O)OCC(=O)N2CC(=O)Nc3ccccc32)cc1C | -0.8 | 8 | · | ·
COC(=O)C1CCN(C(=O)CSc2ccccc2)CC1 | -0.39 | 8 | · | 0.072
Cn1cccc1/C=C1\SC(=Nc2ccccc2)NC1=O | · | 15 | -4 | ·
CC1CN(c2nc3ccccc3cc2-c2ccccc2)CC(C)O1 (centres undefined) | · | 4 | -17 | ·
OCC1(Cc2ccccc2)CCN(C2CCN(c3ccc(F)c(F)c3)CC2)CC1 | · | 13 | · | ·
O=C(COC(=O)c1c2c(nc3ccccc13)CCCC2)Nc1ccc2c(c1)OCO2 | · | · | · | 0.075
NC(=O)c1ccc(N=Cc2c(O)ccc3ccccc23)cc1 | · | · | 13 | ·
COc1ccc(NC(=O)c2c(NC(=O)CNCC(C)C)sc3c2CCC3)c(OC)c1 | -0.99 | 10 | 1 | ·
O=S(=O)(Nc1nc(-c2ccccc2)cs1)c1cc(Cl)ccc1Cl | · | · | -7 | ·
O=[N+]([O-])c1cccc(/C=C/c2ccccn2)c1 | · | 18 | · | ·
N#Cc1nc(-c2cccc3ccccc23)oc1NCCN1CCCCC1 | -3.4* | · | 4 | 0.065*
Cc1ccc(S(=O)(=O)N2CCSC2=Nc2ccccc2)cc1 | · | 17 | · | ·
SMILES | ROMK mod | Calb biofilm kill | Pf gametocyte | ROMK hit retest
COc1ccc(OC)c(/C=c2\sc3nc(-c4cccs4)nn3c2=O)c1 | · | · | -11 | 0.062*
COc1ccc(OCCSc2nnc(Cc3cccc4ccccc34)n2N)cc1 | -2.3 | 9 | · | ·
O=C(NC(=S)Nc1ccccc1O)c1ccc(-c2ccc(Cl)cc2)o1 | · | · | -2 | ·
COc1cc2c(cc1OC)C(C(=O)NC(C)c1ccccc1)CC(=O)N2 (centres undefined) | · | · | -22 | ·
Cn1c(N2CCN(C(c3ccccc3)c3ccccc3)CC2)nc2ccccc21 | · | · | -5 | ·
O=C1CN(Cc2cc(=O)oc3cc4c(cc23)CCC4)CCN1 | 0.68 | 8 | -2 | ·
CC(C)C(=O)N1CCN(c2nc(-c3ccccc3)c3c(c2C#N)CCCC3)CC1 | 0.12 | · | -27 | ·
O=C(O)CC(c1ccccc1)N1C(=O)c2ccccc2C1=O (centres undefined) | · | · | -15 | ·
Cc1ccc(CSc2nc3ccccc3cc2C=O)cc1 | · | · | -9 | 0.1*
NC(=O)c1ccccc1NC(=S)NC(=O)CCc1ccccc1 | 2.6 | 14 | -17 | ·
COc1ccc(CNC(=S)N/N=C(\C)c2ccc(OC)cc2)cc1 | · | 28 | 5 | ·
Cc1ccc(Sc2ccc(N)cn2)cc1 | · | 11 | -30 | ·
COC(=O)[C@@H]1C[C@@]2(O)[C@@H](O)[C@@H](O)[C@@H](O)C[C@H]2N1Cc1ccc(C(F)(F)F)cc1 | · | 1 | · | 0.072
Clc1ccc(OCCn2ccnc2)c(Br)c1 | 0.016 | · | 2 | ·
Cc1occc1C(=O)NC1CCCCCC1 | 3.1* | · | 15 | 0.073
Cc1nc(SCc2nc3ccc(C(F)(F)F)cc3[nH]2)c2oc3ccccc3c2n1 | · | · | -11 | ·
